Experimental data from ChEMBL document CHEMBL1125422, “Low molecular weight proteins as carriers for renal drug targeting. Preparation of drug-protein conjugates and drug-spacer derivatives and their catabolism in renal cortex homogenates and lysosomal lysates” (J Med Chem, 1992).

Experiments:
Rattus norvegicus [1] = species on record: Rattus norvegicus; experiment: Lysozyme-conjugated prodrugs: in vitro stability in lysosomal lysate at pH 5; format: functional
Summary of the method: (§1)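 Lysosomes isolated from pooled male Wistar rat kidney cortex by differential centrifugation, then lysed by 10 freeze–thaw cycles in liquid N2. 100 μL lysate diluted to 1.0 mL with 0.1 M phosphate buffer, pH 5.0 or 7.4. Samples were deproteinized and analysed by RP-HPLC against an internal standard. Parent drug released after 24 h, as a percentage, mean of ≥2 incubations.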

Rattus norvegicus [2] = species on record: Rattus norvegicus; experiment: (§2) Lysozyme-conjugated prodrugs: in vitro stability at pH 7.4; format: functional
Summary of the method: (§3)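 Conjugate incubated 24 h in pH 5.0 buffer, pH 7.4 buffer, or plasma buffered at pH 7.4. Samples were deproteinized with ACN, MeOH or 2 N HCl, centrifuged, and analyzed by RP-HPLC against an internal standard. Release is % parent drug = parent/(parent + derivative) from IS-normalized peak-area ratios, mean of at least two separate incubations.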

Rattus norvegicus [3] = species on record: Rattus norvegicus; experiment: Lysozyme-conjugated prodrugs: in vitro stability in rat cortical homogenate at pH 7.4; format: functional
Summary of the method: (§4)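 Renal cortices from three male Wistar rats were perfused, pooled, homogenized in 0.3 M sucrose and lysed by 10 freeze–thaw cycles. Conjugate was incubated with 250 μL homogenate in 0.1 M phosphate buffer, pH 5.0 or 7.4, to 1.0 mL for 24 h. Samples were deproteinized and analyzed by HPLC with internal standard. Release is % parent compound, mean of ≥2 incubations.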

Rattus norvegicus [4] = species on record: Rattus norvegicus; experiment: Lysozyme-conjugated prodrugs: in vitro stability in buffered plasma at pH 7.4; format: functional; summary of the method: as §3
Rattus norvegicus [5] = species on record: Rattus norvegicus; experiment: Lysozyme-conjugated prodrugs: in vitro stability in rat cortical homogenate at pH 5; format: functional; summary of the method: as §4
Rattus norvegicus [6] = species on record: Rattus norvegicus; experiment: (§5) Lysozyme-conjugated prodrugs: in vitro stability at pH 5; format: functional; summary of the method: as §3
Rattus norvegicus [7] = species on record: Rattus norvegicus; experiment: Lysozyme-conjugated prodrugs: in vitro stability in lysosomal lysate at pH 7.4; format: functional; summary of the method: as §1
Rattus norvegicus [8] = species on record: Rattus norvegicus; experiment: as §5; format: functional; summary of the method: as §3; remark: listed apart in the source
Rattus norvegicus [9] = species on record: Rattus norvegicus; experiment: as §5; format: ADME; summary of the method: as §3
Rattus norvegicus [10] = species on record: Rattus norvegicus; experiment: as §2; format: functional; summary of the method: as §3; remark: listed apart in the source
Rattus norvegicus [11] = species on record: Rattus norvegicus; experiment: as §2; format: functional; summary of the method: as §3; remark: listed apart in the source
Rattus norvegicus [12] = species on record: Rattus norvegicus; experiment: as §2; format: functional; summary of the method: as §3; remark: listed apart in the source
Rattus norvegicus [13] = species on record: Rattus norvegicus; experiment: as §2; format: functional; summary of the method: as §3; remark: listed apart in the source
Rattus norvegicus [14] = species on record: Rattus norvegicus; experiment: as §5; format: functional; summary of the method: as §3; remark: listed apart in the source

SMILES | Drug release (Rattus norvegicus [1]) | Drug release (Rattus norvegicus [2]) | Drug release (Rattus norvegicus [3]) | Drug release (Rattus norvegicus [4]) | Drug release (Rattus norvegicus [5]) | Drug release (Rattus norvegicus [6]) | Drug release (Rattus norvegicus [7]) | Drug release (Rattus norvegicus [8]) | Drug release (Rattus norvegicus [9]) | Drug release (Rattus norvegicus [10]) | Drug release (Rattus norvegicus [11]) | Drug release (Rattus norvegicus [12]) | Drug release (Rattus norvegicus [13]) | Drug release (Rattus norvegicus [14])
COc1ccc2c(c1)c(CC(=O)O)c(C)n2C(=O)c1ccc(Cl)cc1 | Stable | Stable | Stable | Stable | Stable | Stable |  |  |  |  |  |  |  | 
Nc1ccc2ccccc2c1 | Stable | Stable | Stable |  | Stable | Stable | Stable |  |  |  |  |  |  | 
COc1ccc2cc([C@H](C)C(=O)O)ccc2c1 [NAPROXEN] | Stable | Stable | Stable | Stable | Stable | Stable | Stable | 0% | 0% | 0% | 0% | 0% | 0% | 0%
Nc1nc(N)c2nc(-c3ccccc3)c(N)nc2n1 |  | Stable | Stable |  | Stable | Stable |  |  |  |  |  |  |  | 
